Experimental data as given in ChEMBL document CHEMBL1938389, “Jadomycins derived from the assimilation and incorporation of norvaline and norleucine” (J Nat Prod, 2011).
Calls of active or inactive are those of the source. No cut-off for these calls is given here.

Columns and labels:
[1] = Cytotoxicity against human NCI60 cells; assay type: functional
Method in brief: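 NCI 60-cell-line screen covering leukemia, NSCLC, colon, CNS, melanoma, ovarian, renal, prostate and breast lines. Five doses spanning 5 log10, top concentration 32 μM. Percent growth and mean optical density measured per NCI protocol. OD plotted against concentration to give GI50, TGI and LC50, reported as median (range) over up to 59 lines.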

[2] = tested on: Salmonella typhimurium; assay: Antimicrobial activity against Salmonella enterica Typhimurium C587 by CLSI method; assay type: functional, organism-based; details: Salmonella enterica subsp. enterica serovar Typhimurium
Method in brief: (§1)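 Broth MIC determination following Clinical and Laboratory Standards Institute methods. Panel: Gram-positive S. aureus C622, MRSA C623, S. epidermidis C960, B. subtilis C971, E. faecalis C625; Gram-negative S. enterica Typhimurium C587, E. coli C498, P. aeruginosa H187. Activity read as minimum inhibitory concentration.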

[3] = tested on: Escherichia coli; assay: Antimicrobial activity against Escherichia coli C498 by CLSI method; assay type: functional, organism-based; method in brief: as §1
[4] = tested on: Pseudomonas aeruginosa; assay: Antimicrobial activity against Pseudomonas aeruginosa H187 by CLSI method; assay type: functional, organism-based; method in brief: as §1
[5] = tested on: Staphylococcus epidermidis; assay: Antimicrobial activity against Staphylococcus epidermidis C960 by CLSI method; assay type: functional; method in brief: as §1
[6] = tested on: Staphylococcus aureus; assay: Antimicrobial activity against methicillin-resistant Staphylococcus aureus isolate C623 by CLSI method; assay type: functional
[7] = tested on: Nucleic Acid; assay: Binding affinity to Escherichia coli pUC19 DNA assessed as relaxation of supercoiled DNA at 100 uM by agarose gel electrophoresis; assay type: nucleic-acid assay
Method in brief: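 DNA in 10 mM Tris-Cl pH 8.5, diluted into Tris pH 7.4 (final 5 mM) and NaCl (final 50 mM). Jadomycin added without copper; volume 20 μL; 2 h at 37 °C. Quenched with loading buffer, electrophoresed on 1% agarose containing ethidium bromide (0.75 μg mL−1), 30 min at 8 V cm−1 in 1× TAE. UV visualization.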

[8] = tested on: Nucleic Acid; assay: Binding affinity to Escherichia coli pUC19 DNA assessed as relaxation of supercoiled DNA at 0.1 to 100 uM by agarose gel electrophoresis in presence of Cu ions; assay type: nucleic-acid assay
Method in brief: (§2)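 DNA supplied in 10 mM Tris-Cl pH 8.5, diluted into Tris pH 7.4 (final 5 mM) plus NaCl (final 50 mM). Jadomycins premixed 1:1 with Cu(OAc)2 added; final volume 20 μL. Incubated 2 h at 37 °C, quenched with loading buffer, run on 1% agarose with ethidium bromide (0.75 μg mL−1), 30 min at 8 V cm−1 in 1× TAE. Bands visualized by UV transillumination.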

[9] = tested on: Nucleic Acid; assay: Binding affinity to Escherichia coli pUC19 DNA assessed as relaxation of supercoiled DNA by agarose gel electrophoresis in presence of Cu ions; assay type: nucleic-acid assay; method in brief: as §2

SMILES	GI50 [1] [µM]	LC50 [1] [µM]	TGI [1] [µM]	Activity [2]	Activity [3]	Activity [4]	MIC [5] [µg/mL]	MIC [6] [µg/mL]	Activity [7]	Activity [8]	EC50 [9] [µM]
CCC[C@@H]1C(=O)OC2c3cc(C)cc(O)c3C3=C(C(=O)c4c(O[C@H]5C[C@@H](O)[C@@H](O)[C@H](C)O5)cccc4C3=O)N21 (mixture of isomers)	4.9	19	10	inactive	inactive	inactive	4	32	inactive	Dose-dependent effect	86
CCCC[C@@H]1C(=O)OC2c3cc(C)cc(O)c3C3=C(C(=O)c4c(O[C@H]5C[C@@H](O)[C@@H](O)[C@H](C)O5)cccc4C3=O)N21 (mixture of isomers)	4.2	18	8.7	inactive	inactive	inactive	4	32	inactive	Dose-dependent effect	144
